Data from ChEMBL document CHEMBL1124793, “Comparative reactivity of 1-carba-1-dethiacephalosporins with cephalosporins” (J Med Chem, 1990).
Converted amounts (≈) assume the structure as drawn.

Tests used:
Enterobacter cloacae = assay: In vitro inhibitory activity against Enterobacter cloacae EB5; type: functional
Method in brief: (§1)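 Agar dilution: compounds were diluted in 0.1 M phosphate buffer, pH 7.0, and mixed at 50 °C into Mueller–Hinton agar with 1% Bacto-Supplement C. Fresh overnight cultures were diluted to about 1 × 10^4 cells/μL and spotted at 1 μL. Plates were incubated overnight at 35 °C in ambient air. MIC (μg/mL) was the lowest concentration preventing visible growth.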

Providencia rettgeri = assay: In vitro inhibitory activity against Proteus rettgeri C24; type: functional; method in brief: as §1
Haemophilus influenzae = assay: In vitro inhibitory activity against Haemophilus influenza C.L; type: functional; method in brief: as §1
Staphylococcus aureus = assay: In vitro inhibitory activity against Staphylococcus aureus X1.1; type: functional; method in brief: as §1
Klebsiella pneumoniae = assay: In vitro inhibitory activity against Klebsiella X26; type: functional; method in brief: as §1
Pseudomonas aeruginosa [1] = assay: In vitro inhibitory activity against Pseudomonas aeruginosa X258; type: functional; method in brief: as §1
Escherichia coli [2] = assay: In vitro inhibitory activity against Escherichia coli EC14; type: functional; method in brief: as §1
[3] = Half-life is evaluated; type: ADME
Method in brief: (§2)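 Parent β-lactam loss followed by HPLC, starting at 3.9 × 10^-4–1 × 10^-3 M, at 35 °C and μ = 0.5. pH was held at 10 by a pH-stat adding NaOH. Pseudo-first-order rate constants were derived, with half-lives from these rates. Some runs were done at pH 11, and the constant was taken as 1/10 of the observed value, assuming proportionality to [OH].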

[4] = Pseudo-first-order rate constant at pH 10, micro=0.5, 35 degrees Centigrade; type: ADME; method in brief: as §2
Streptococcus pyogenes = assay: In vitro inhibitory activity against Streptococcus pyogenes Park; type: functional; method in brief: as §1
[5] = Pseudo-first-order rate constant at pH 10 and 35 degrees Centigrade; type: ADME; method in brief: as §2
Pseudomonas aeruginosa [6] = assay: In vitro in vitro inhibitory activity against Pseudomonas aeruginosa X258; type: functional; method in brief: as §1
Escherichia coli [7] = assay: Inhibitory activity against Escherichia coli EC14; type: functional; method in brief: as §1

| MIC (Enterobacter cloacae) [µg/mL] | MIC (Providencia rettgeri) [µg/mL] | MIC (Haemophilus influenzae) [µg/mL] | MIC (Staphylococcus aureus) [µg/mL] | MIC (Klebsiella pneumoniae) [µg/mL] | MIC (Pseudomonas aeruginosa [1]) [µg/mL] | MIC (Escherichia coli [2]) [µg/mL] | half-life [3] [h] | K [4] [h⁻¹] | MIC (Streptococcus pyogenes) [µg/mL] | K [5] [h⁻¹] | MIC (Pseudomonas aeruginosa [6]) [µg/mL] | MIC (Escherichia coli [7]) [µg/mL] | SMILES |
| --- | --- | --- | --- | --- | --- | --- | --- | --- | --- | --- | --- | --- | --- |
| 128 (≈ 351 µM) | 8 (≈ 22 µM) | 1 (≈ 2.74 µM) | 0.25 (≈ 0.686 µM) | 0.25 (≈ 0.686 µM) | 128 (≈ 351 µM) | 1 (≈ 2.74 µM) | 0.867 | 0.799 | – | – | – | – | COC(=O)C1=C(C(=O)O)N2C(=O)[C@@H](NC(=O)Cc3cccs3)[C@H]2CC1 |
| 4 (≈ 11.4 µM) | 128 (≈ 366 µM) | 0.5 (≈ 1.43 µM) | 2 (≈ 5.72 µM) | 0.25 (≈ 0.715 µM) | 128 (≈ 366 µM) | 0.25 (≈ 0.715 µM) | 21.4 | – | 1 (≈ 2.86 µM) | 0.0324 | – | – | N[C@@H](C(=O)N[C@@H]1C(=O)N2C(C(=O)O)=C(Cl)CC[C@H]12)c1ccccc1 [LORACARBEF ANHYDROUS] |
| – | – | – | – | – | – | – | 66 | – | – | 0.0105 | – | – | O=C(Cc1cccs1)N[C@@H]1C(=O)N2C(C(=O)O)=C(C(=O)O)CC[C@H]12 |
| – | – | – | – | – | – | – | 2.04 | – | – | 0.34 | – | – | O=C(Cc1cccs1)N[C@@H]1C(=O)N2C(C(=O)O)=C(C(=O)O)CS[C@H]12 |
| 128 (≈ 312 µM) | 128 (≈ 312 µM) | 8 (≈ 19.5 µM) | 0.5 (≈ 1.22 µM) | 8 (≈ 19.5 µM) | 128 (≈ 312 µM) | 32 (≈ 78 µM) | 7.79 | – | 0.5 (≈ 1.22 µM) | 0.089 | – | – | CS(=O)(=O)OC1=C(C(=O)O)N2C(=O)[C@@H](NC(=O)COc3ccccc3)[C@H]2CC1 |
| 128 (≈ 367 µM) | 128 (≈ 367 µM) | 16 (≈ 45.9 µM) | 4 (≈ 11.5 µM) | 64 (≈ 184 µM) | 128 (≈ 367 µM) | 128 (≈ 367 µM) | 8.74 | – | 1 (≈ 2.87 µM) | 0.0793 | – | – | CC1=C(C(=O)O)N2C(=O)[C@@H](NC(=O)COc3ccccc3)[C@H]2SC1 |
| 0.06 (≈ 0.164 µM) | 0.008 (≈ 0.0219 µM) | 0.008 (≈ 0.0219 µM) | 16 (≈ 43.8 µM) | 0.008 (≈ 0.0219 µM) | 32 (≈ 87.6 µM) | 0.008 (≈ 0.0219 µM) | 123 | – | 0.015 (≈ 0.0411 µM) | 0.00565 | – | – | CO/N=C(\C(=O)N[C@@H]1C(=O)N2C(C(=O)O)=CCC[C@H]12)c1csc(N)n1 |
| 128 (≈ 365 µM) | 128 (≈ 365 µM) | 4 (≈ 11.4 µM) | 1 (≈ 2.85 µM) | 8 (≈ 22.8 µM) | 128 (≈ 365 µM) | 8 (≈ 22.8 µM) | 15.8 | 0.0438 | 0.25 (≈ 0.713 µM) | – | – | – | O=C(COc1ccccc1)N[C@@H]1C(=O)N2C(C(=O)O)=C(Cl)CC[C@H]12 |
| 128 (≈ 347 µM) | 128 (≈ 347 µM) | 2 (≈ 5.42 µM) | 0.25 (≈ 0.678 µM) | 8 (≈ 21.7 µM) | 128 (≈ 347 µM) | 64 (≈ 174 µM) | 0.774 | – | 0.25 (≈ 0.678 µM) | 0.895 | – | – | O=C(COc1ccccc1)N[C@@H]1C(=O)N2C(C(=O)O)=C(Cl)CS[C@H]12 |
| 0.06 (≈ 0.126 µM) | 0.03 (≈ 0.0632 µM) | 0.06 (≈ 0.126 µM) | 1 (≈ 2.11 µM) | 0.03 (≈ 0.0632 µM) | 2 (≈ 4.21 µM) | 0.03 (≈ 0.0632 µM) | 0.375 | – | 0.03 (≈ 0.0632 µM) | 1.85 | – | – | CO/N=C(\C(=O)N[C@@H]1C(=O)N2C(C(=O)[O-])=C(C[n+]3ccccc3)CS[C@H]12)c1csc(N)n1 |
| 128 (≈ 387 µM) | 128 (≈ 387 µM) | 32 (≈ 96.9 µM) | 4 (≈ 12.1 µM) | 32 (≈ 96.9 µM) | 128 (≈ 387 µM) | 128 (≈ 387 µM) | 433 | 0.0016 | 1 (≈ 3.03 µM) | – | – | – | CC1=C(C(=O)O)N2C(=O)[C@@H](NC(=O)COc3ccccc3)[C@H]2CC1 |
| 0.06 (≈ 0.131 µM) | 0.06 (≈ 0.131 µM) | 0.5 (≈ 1.1 µM) | 4 (≈ 8.76 µM) | 0.03 (≈ 0.0657 µM) | 2 (≈ 4.38 µM) | 0.03 (≈ 0.0657 µM) | 11 | – | 0.015 (≈ 0.0329 µM) | 0.0628 | – | – | CO/N=C(\C(=O)N[C@@H]1C(=O)N2C(C(=O)[O-])=C(C[n+]3ccccc3)CC[C@H]12)c1csc(N)n1 |
| 128 (≈ 355 µM) | 128 (≈ 355 µM) | 8 (≈ 22.2 µM) | 0.5 (≈ 1.39 µM) | 8 (≈ 22.2 µM) | 128 (≈ 355 µM) | 32 (≈ 88.8 µM) | 46.5 | 0.0149 | 0.25 (≈ 0.694 µM) | – | – | – | COCC1=C(C(=O)O)N2C(=O)[C@@H](NC(=O)COc3ccccc3)[C@H]2CC1 |
| 0.06 (≈ 0.156 µM) | 0.008 (≈ 0.0209 µM) | 0.015 (≈ 0.0391 µM) | 4 (≈ 10.4 µM) | 0.008 (≈ 0.0209 µM) | 32 (≈ 83.5 µM) | 0.015 (≈ 0.0391 µM) | 6.08 | – | 0.015 (≈ 0.0391 µM) | 0.114 | – | – | CO/N=C(\C(=O)N[C@@H]1C(=O)N2C(C(=O)O)=CCS[C@H]12)c1csc(N)n1 [CEFTIZOXIME] |
| 128 (≈ 335 µM) | 128 (≈ 335 µM) | 2 (≈ 5.23 µM) | 0.5 (≈ 1.31 µM) | 2 (≈ 5.23 µM) | – | 2 (≈ 5.23 µM) | 0.111 | – | 0.03 (≈ 0.0784 µM) | 6.27 | 128 (≈ 335 µM) | – | COC(=O)C1=C(C(=O)O)N2C(=O)[C@@H](NC(=O)Cc3cccs3)[C@H]2SC1 |
| 128 (≈ 338 µM) | 128 (≈ 338 µM) | 2 (≈ 5.29 µM) | 0.25 (≈ 0.661 µM) | 32 (≈ 84.6 µM) | 128 (≈ 338 µM) | 128 (≈ 338 µM) | 1.88 | – | 0.12 (≈ 0.317 µM) | 0.368 | – | – | COCC1=C(C(=O)O)N2C(=O)[C@@H](NC(=O)COc3ccccc3)[C@H]2SC1 |
| 128 (≈ 299 µM) | 128 (≈ 299 µM) | 4 (≈ 9.34 µM) | 0.125 (≈ 0.292 µM) | 8 (≈ 18.7 µM) | 128 (≈ 299 µM) | – | 0.363 | – | 0.015 (≈ 0.035 µM) | 1.91 | – | 64 (≈ 149 µM) | CS(=O)(=O)OC1=C(C(=O)O)N2C(=O)[C@@H](NC(=O)COc3ccccc3)[C@H]2SC1 |

| SMILES | MIC (Enterobacter cloacae) [µg/mL] | MIC (Providencia rettgeri) [µg/mL] | MIC (Haemophilus influenzae) [µg/mL] | MIC (Staphylococcus aureus) [µg/mL] | MIC (Klebsiella pneumoniae) [µg/mL] | MIC (Pseudomonas aeruginosa [1]) [µg/mL] | MIC (Escherichia coli [2]) [µg/mL] | half-life [3] [h] | K [4] [h⁻¹] | MIC (Streptococcus pyogenes) [µg/mL] | K [5] [h⁻¹] | MIC (Pseudomonas aeruginosa [6]) [µg/mL] | MIC (Escherichia coli [7]) [µg/mL] |
| --- | --- | --- | --- | --- | --- | --- | --- | --- | --- | --- | --- | --- | --- |
| N[C@@H](C(=O)N[C@@H]1C(=O)N2C(C(=O)O)=C(Cl)CS[C@H]12)c1ccccc1 [CEFACLOR ANHYDROUS] | 32 (≈ 87 µM) | 128 (≈ 348 µM) | 1 (≈ 2.72 µM) | 1 (≈ 2.72 µM) | 0.25 (≈ 0.68 µM) | 128 (≈ 348 µM) | 0.25 (≈ 0.68 µM) | 0.734 | – | 0.5 (≈ 1.36 µM) | 0.944 | – | – |
